Values after ≈ are worked out from the molar mass of the structure shown. Active and inactive are the calls of the source. The rule behind the calls is not given here.
How the values were obtained:
Bacillus subtilis = assay: Antimicrobial activity against Bacillus subtilis; assay type: functional, organism-based
P388 = assay: Cytotoxicity against DBA/2 mouse P388 cells; assay type: functional, cell-based; details: DBA/2, P388
Method in brief: (§1)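 Cultured tumour and normal cell lines: P-388 (lymphoid neoplasm, DBA/2 mouse), A-549 (human lung carcinoma), HT-29 (human colon carcinoma) and CV-1 (monkey kidney fibroblast). Potency was expressed as approximate IC50 values in μg/ml.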

A549 = assay: Cytotoxicity against human A549 cells; assay type: functional, cell-based; method in brief: as §1
Staphylococcus aureus = assay: Antimicrobial activity against Staphylococcus aureus; assay type: functional, organism-based
HT-29 = assay: Cytotoxicity against human HT-29 cells; assay type: functional, cell-based; method in brief: as §1
[1] = Cytotoxicity against african green monkey CV1 cells; assay type: cell-based; details: chlorocebus aethiops, cv-1; method in brief: as §1

CCC(=O)OC(CC)CC(=O)O[C@H]1C[C@@H]2[C@@]3(C)CCC[C@](C)(CC)[C@@H]3CC[C@@]2(C)[C@@H]2CC=C(C(C)=O)[C@H](C=O)[C@@]12C (stereo partly drawn)
Activity (Bacillus subtilis): Active | IC50 (P388): < 0.12 µg/mL | IC50 (A549): 0.21 µg/mL (≈ 0.368 µM)

CC[C@@]1(C)CCC[C@]2(C)[C@H]3C[C@H](OC(C)=O)[C@]4(C)[C@@H](C=O)[C@H](C(C)=O)[C@@H](OC(=O)C[C@@H](C)O)C[C@H]4[C@]3(C)CC[C@@H]12
Activity (Bacillus subtilis): Active | Activity (Staphylococcus aureus): Active | IC50 (P388): 0.23 µg/mL (≈ 0.41 µM) | IC50 (A549): 0.66 µg/mL (≈ 1.18 µM)

CC[C@@]1(C)CCC[C@]2(C)[C@H]3C[C@H](OC(=O)CC(C)OC(C)=O)[C@]4(C)[C@@H](C=O)C(C(C)=O)=CC[C@H]4[C@]3(C)CC[C@@H]12 (stereo partly drawn)
IC50 (P388): 0.2 µg/mL (≈ 0.368 µM) | IC50 (A549): 0.2 µg/mL (≈ 0.368 µM) | Activity (HT-29): Active | Activity [1]: Active

CCC(CC(=O)O[C@H]1C[C@@H]2[C@@]3(C)CCC[C@](C)(CC)[C@@H]3CC[C@@]2(C)[C@@H]2CC=C(C(C)=O)[C@H](C=O)[C@@]12C)OC(C)=O (stereo partly drawn)
Activity (Bacillus subtilis): Active | IC50 (P388): < 0.12 µg/mL | IC50 (A549): 0.25 µg/mL (≈ 0.449 µM)

CC[C@@]1(C)CCC[C@]2(C)[C@H]3C[C@H](OC(C)=O)[C@]4(C)[C@@H](C=O)[C@H](C(C)=O)[C@@H](O)C[C@H]4[C@]3(C)CC[C@@H]12
IC50 (P388): 0.1 µg/mL (≈ 0.211 µM) | IC50 (A549): 0.1 µg/mL (≈ 0.211 µM) | Activity (HT-29): Active | Activity [1]: Active

CCC(O)CC(=O)O[C@H]1C[C@H]2[C@]3(C)CC[C@H]4[C@@](C)(CC)CCC[C@]4(C)[C@H]3C[C@H](OC(C)=O)[C@]2(C)[C@@H](C=O)[C@@H]1C(C)=O (stereo partly drawn)
IC50 (P388): 0.5 µg/mL (≈ 0.87 µM) | IC50 (A549): 0.5 µg/mL (≈ 0.87 µM) | Activity (HT-29): Active | Activity [1]: Active

CCC(=O)O[C@H]1C[C@H]2[C@]3(C)CC[C@H]4[C@@](C)(CC)CCC[C@]4(C)[C@H]3C[C@H](OC(C)=O)[C@]2(C)[C@@H](C=O)[C@@H]1C(C)=O
Activity (Bacillus subtilis): Active | IC50 (P388): 0.67 µg/mL (≈ 1.26 µM) | IC50 (A549): 0.67 µg/mL (≈ 1.26 µM)

CC[C@@]1(C)CCC[C@]2(C)[C@H]3C[C@H](OC(C)=O)[C@]4(C)[C@@H](C=O)[C@H](C(C)=O)[C@@H](OC(C)=O)C[C@H]4[C@]3(C)CC[C@@H]12
Activity (Bacillus subtilis): Active | IC50 (P388): 0.91 µg/mL (≈ 1.76 µM) | IC50 (A549): 0.88 µg/mL (≈ 1.7 µM)
